From ChEMBL document CHEMBL1153622, “Antiviral evaluation of N-amino-1,2,3-triazoles against Cantagalo virus replication in cell culture” (Eur J Med Chem, 2009)
The source made the active and inactive calls. No cut-off for these calls is given here.

Tests used:
Cantagalo virus [1] = experiment: Antiviral activity against Cantagalo virus in african green monkey BSC40 cells assessed inhibition of viral plaque number at 50 uM after 48 hrs post infection; format: functional; conditions: BSC-40, 48 h
Vaccinia virus = experiment: Antiviral activity against Vaccinia virus; format: functional, organism-based; conditions: Orthopoxvirus vaccinia
Cowpox virus = experiment: Antiviral activity against Cowpox virus; format: functional, organism-based
Cantagalo virus [2] = experiment: Antiviral activity against Cantagalo virus in african green monkey BSC40 cells assessed inhibition of viral yield at 50 uM after 24 hrs post infection by plaque assay; format: functional; conditions: BSC-40, 24 h
[3] = Cytotoxicity against african green monkey BSC40 cells assessed as cell viability at 50 uM for 24 hrs by neutral red assay; format: cell-based, BSC-40; conditions: chlorocebus aethiops, read-out: Activity
Outline: (§1)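 Confluent BSC-40 cells exposed to compound for 24 h at 37 °C, 0.5% DMSO control. Neutral red (50 µg/mL) added for 3 h at 37 °C, then 50% methanol with 1% acetic acid for 20 min at room temperature. OD 490 nm read; uptake proportional to viable cells.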

[4] = Cytotoxicity against african green monkey BSC40 cells assessed as non-viable cells at 50 uM for 24 hrs by neutral red assay; format: cell-based; conditions: chlorocebus aethiops, bsc-40, 24 h; outline: as §1
[5] = Cytotoxicity against african green monkey BSC40 cells assessed as non-viable cells at 100 uM for 24 hrs by neutral red assay; format: cell-based; conditions: chlorocebus aethiops, bsc-40, 24 h; outline: as §1
Cantagalo virus [6] = experiment: Antiviral activity against Cantagalo virus replication in BSC-40 cells assessed as inhibition of viral protein accumulation at 50 uM after 24 hrs post infection by Western blot; format: functional, organism-based
Cantagalo virus [7] = experiment: Antiviral activity against Cantagalo virus replication in african green monkey BSC40 cells assessed as inhibition of viral protein accumulation after 24 hrs post infection by Western blot; format: functional, organism-based; conditions: BSC-40
Cantagalo virus [8] = experiment: Antiviral activity against Cantagalo virus in african green monkey BSC40 cells assessed as inhibition of viral protein accumulation at 100 uM after 24 hrs post infection by Western blot; format: functional, BSC-40; set-up: scale not given: the % may be the effect or the level left
Cantagalo virus [9] = experiment: Antiviral activity against Cantagalo virus in african green monkey BSC40 cells assessed inhibition of viral yield at 100 uM after 24 hrs post infection by plaque assay; format: functional, BSC-40; set-up: scale not given: the % may be the effect or the level left
Cantagalo virus [10] = experiment: Antiviral activity against Cantagalo virus in african green monkey BSC40 cells assessed inhibition of viral plaque formation at 100 uM after 48 hrs post infection; format: functional; conditions: BSC-40, 48 h
[11] = Cytotoxicity against african green monkey BSC40 cells assessed as reduction in cell viability at 100 uM for 24 hrs by neutral red assay; format: cell-based; conditions: chlorocebus aethiops, bsc-40, 24 h; outline: as §1
[12] = Cytotoxicity against african green monkey BSC40 cells assessed as change in cell morphology at 100 uM for 24 hrs by neutral red assay; format: cell-based; conditions: chlorocebus aethiops, bsc-40, 24 h

Cc1c(C(=O)NN)nnn1Nc1ccc(Br)cc1
inhibition at 50 µM (Cantagalo virus [1]): 8.4%

CCOC(=O)c1nnn(Nc2ccccc2)c1C
inhibition at 50 µM (Cantagalo virus [1]): 15.2%

Nc1ccn(C[C@@H](CO)OCP(=O)(O)O)c(=O)n1 [CIDOFOVIR]
EC50 (Vaccinia virus): 10 µM

Cc1c(C(=O)NN)nnn1Nc1ccccc1
inhibition at 50 µM (Cantagalo virus [1]): 6.1%

Cc1c(C(=O)NN)nnn1Nc1ccc(Cl)cc1
inhibition at 50 µM (Cantagalo virus [1]): 3.79%

O=C(NN1C(=O)[C@@H]2[C@@H]3C=C[C@@H]([C@H]4C[C@@H]34)[C@@H]2C1=O)c1ccc(C(F)(F)F)cc1 [TECOVIRIMAT]
EC50 (Vaccinia virus): < 0.5 µM | EC50 (Cowpox virus): < 0.5 µM

CCOC(=O)c1nnn(Nc2ccc(Cl)cc2)c1C
inhibition at 50 µM (Cantagalo virus [1]): 11%

CCOC(=O)c1nnn(Nc2cc(Cl)ccc2Cl)c1C
inhibition at 50 µM (Cantagalo virus [1]): 47.2% | inhibition at 50 µM (Cantagalo virus [2]): 67.5% | viability at 24 h, 50 µM [3]: 60%

Cc1c(C(=O)NN)nnn1Nc1ccc(F)cc1
inhibition at 50 µM (Cantagalo virus [1]): 48.3% | inhibition at 50 µM (Cantagalo virus [2]): 55.7% | Activity [4]: 10% | Activity [5]: 30% | Activity (Cantagalo virus [6]): Active | Activity (Cantagalo virus [7]): Dose-dependent effect | Activity (Cantagalo virus [8]): 71.2% | Activity (Cantagalo virus [9]): 80%

Cc1c(C(=O)NN)nnn1Nc1cc(Cl)ccc1Cl
inhibition at 50 µM (Cantagalo virus [1]): 9.71%

CCOC(=O)c1nnn(Nc2ccc(F)cc2)c1C
inhibition at 50 µM (Cantagalo virus [1]): 9.42%

CCOC(=O)c1nnn(Nc2ccc(Br)cc2)c1C
inhibition at 50 µM (Cantagalo virus [1]): 34.4% | inhibition at 100 µM (Cantagalo virus [10]): 84.6% | Activity [11]: 52.6% | Activity [12]: Toxic
